The inhibition is the relative decrease from the control value, in per cent.

Among the data in PubChem BioAssay AID1885 (Broad Institute, 2009) are inhibition values, retold here.

Hit rate of the full screen: of about 300,000 compounds, about 4,400 (1.5%) were called active.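 Rule for the calls: active = mean inhibition across valid replicates above about 55% (limit read from the data); inconclusive = mean below that limit but half or more replicates reach it; inactive = mean below it, under half of replicates reach it.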 Only a selection was taken, and actives are over-represented in it overall.

The assay can be described thus: inhibitors of intracellular T. cruzi growth, primary screen, luminescence, NIH3T3 host cells (AID 1885).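 Note: signal also drops with host cell toxicity which is not excluded here; 0% = plate median of DMSO wells and 100% = zero luminescence signal; higher percent means less beta-gal luminescence so fewer parasites.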 Conditions: T. cruzi beta-gal in NIH3T3, luminescence, 90 h; active compounds read high; concentration not given here. The essentials: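 System – NIH/3T3 host cells with β-galactosidase reporter T. cruzi · Doses – single 50 nL compound addition per well in DMSO · Reagent – 5000 T. cruzi trypomastigotes/well · Medium – Low-serum DMEM with 2% FBS · Timing – ≥90 h infection period, 3 h prior cell attachment · Evaluation – parasite load inhibition, % · Technique – GalScreen luminescence, 60 min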
`CCCN(CC(=O)Nc1ccccc1OC)C(=O)CCC(=O)c1ccc(F)cc1`: the inhibition is 0.665% (inactive). Then `COc1cccc(N(CC(=O)NC2CCCCCC2)S(=O)(=O)c2ccccc2)c1`, with 21.4% (inactive); and `CC(C)c1cc(C(N)=O)c(NC(=O)c2cccc(COc3ccc(Br)cc3)c2)s1`, with 60.2% (active); and `Cc1ccccc1Nc1nc(N)nc(CSc2ccccc2)n1`, with 4.95% (inactive).

As for `COc1ccc(CCNC(=O)c2cc3sccc3n2C)cc1OC`, the inhibition is -11.3% (inactive). In the case of `CCCCn1c(N)c(N(CC(C)C)C(=O)CSc2ccc([N+](=O)[O-])cc2)c(=O)[nH]c1=O` it was 6.23% (inactive); in that of `CCOc1ccc(NC(=O)CCC(=O)NNC(=O)NC2CCCCC2)cc1`, 8.19% (inactive). Consider `CCOC(=O)CC1C(=O)NCCN1c1nc2c(C)cccn2c(=O)c1/C=C1\SC(=S)N(C(C)CC)C1=O` (configuration not stated), for which the inhibition was 25.7% (inactive).

As for `CCc1ccccc1NC(=O)c1ccc2snnc2c1`, the inhibition was -10.4% (inactive). In the case of `S=C(Nc1cccc(Br)c1)N1CCn2cccc2C1c1cccnc1` (configuration not stated) it was 72.8% (active). In the case of `Cc1csc(NC(=O)c2ccc(C)s2)n1`, the inhibition is -14.9% (inactive).

Consider `COC(=O)C1=CN(Cc2ccc(OC)cc2)C=C(C(=O)OC)C1c1ccc(O)c(OC)c1`, for which the inhibition was 11.3% (inactive). Regarding `Cc1nc(NC(=O)c2cccc(Cl)c2)sc1-c1csc(Nc2cccc(Cl)c2)n1`, the inhibition is -1.87% (inactive). Then `CCOc1ccc(C(=O)NCC(=O)N2CCCCCCC2)cc1OCC`, with 17.5% (inactive); and `OC(COCCC12CC3CC(CC(C3)C1)C2)CN1CCCCC1` (configuration not stated), with 62% (active). Regarding `O=C(/C=C/Sc1ncn[nH]1)c1ccc(Cl)cc1`, the inhibition is 56.1% (active). In the case of `CC(NS(=O)(=O)c1ccc(Br)cc1)C(=O)NCC1CCCO1` (configuration not stated) it was 0.0781% (inactive). For `CC(C)Oc1c(Br)cc(Br)cc1/C=N/NC(N)=S`, the inhibition was 66.9% (active).

As to `Cc1ccc(Nc2c3c(nc4ccccc24)CCC3)cc1`, the inhibition was 39.2% (inactive).

`COc1ccccc1CC(NC(C)=O)C(=O)NC1CCN(C(=O)Nc2ccccc2Cl)CC1` (configuration not stated): the inhibition is -13.9% (inactive). Regarding `COc1ccc(S(=O)(=O)N2CCSCC2)cc1`, the inhibition was 5.81% (inactive). Then `CC(C)(C)NCCCOc1ccc(Cl)cc1C(C)(C)C`, with 33.9% (inactive). In the case of `O=C(Nc1ccc(OC(F)(F)F)cc1)c1ccc2c(c1)no[n+]2[O-]` it was 34.6% (inactive); in that of `Cc1cc(C)c(-c2c(O)c3ccccc3n(C)c2=O)c(C)c1`, -3.11% (inactive). In the case of `O=C(NCCC1=CCCCC1)c1ccc(Cl)c([N+](=O)[O-])c1` it was -28% (inactive). Regarding `Cc1cc(C)nc(N/N=C/c2ccc([N+](=O)[O-])o2)n1`, the inhibition was 26.9% (inactive). Then `c1ccc(COc2ccccc2CNCc2cccnc2)cc1`, with 69.7% (active).
